Assay outcomes (PubChem)
Shown are actives, neighbours in structure and some others; about 2.4% of the full set was active somewhere.
Rtt109 Vps75: inhibitors of Candida albicans Rtt109/Vps75 histone acetyltransferase | inhibition, % at 34.9 µM | Q5AAJ8 | purified Rtt109/Vps75, ThioGlo CoA-SH fluorescence, 4 h | hit rate 0.16% among 330,000;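 active = inhibition of at least 50% in every replicate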
Env fusion inh: HIV envelope-mediated fusion inhibition; HeLa-JRFL Env/CEM21 cell fusion, luciferase; inhibition, % at 12.3 µM; hit rate 1.1% among 360,000; AID 651610;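 active = mean replicate inhibition score of at least 50 and every replicate individually at or above 50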;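 also: 0% = plate neutral controls and 100% = maraviroc near 300 nM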
Cneo AK release: causes C. neoformans cell lysis; adenylate kinase release luminescence, 4 h; normalised: neutral wells 0, clomiphene wells 100; lysis activity, % at 15 µM; hit rate 0.2% among 360,000; AID 651654;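 active = mean lysis activity across replicates of at least 80%, whatever share of replicates individually reach that level; inactive = mean lysis activity below 80%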
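Material – Cryptococcus neoformans yeast cells · Quantity – 5 × 10^6 yeast cells/mL · Buffer or medium – YPD medium · Compound – single dose · Timing – 4 h static compound exposure, 37 °C, read 1 h post-reagent · Signal – adenylate kinase release luminescence · Read-out basis – lysis from increased AK signal · Benchmarks – Clomiphene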
GSIS activator: GLuc luminescence reporter in INS-1E cells, primary screen for activators of glucose-dependent secretion of insulin; activation, % at 16.6 µM; INS-1E GLuc reporter insulin secretion, 2-3 h; AID 743287; hit rate 0.61% among 370,000;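 active = lowest replicate activation of at least 40%, so every replicate reaches that level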;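 also: 0% = median of neutral control wells and 100% = median of IBMX positive control wells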
dFosB act-1: enhances mouse delta FosB homodimer DNA binding; P13346; purified delta FosB, TAMRA-CDK5 oligo fluorescence polarization; percent of positive-control signal above neutral wells; activation, % at 25 µM; hit rate 0.99% among 340,000; AID 493131;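 active = mean activation above about 17%, with every replicate also reaching it, limit read from the data, passing the limit was not always enough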
Target sequence (P13346 whole entry, looked up): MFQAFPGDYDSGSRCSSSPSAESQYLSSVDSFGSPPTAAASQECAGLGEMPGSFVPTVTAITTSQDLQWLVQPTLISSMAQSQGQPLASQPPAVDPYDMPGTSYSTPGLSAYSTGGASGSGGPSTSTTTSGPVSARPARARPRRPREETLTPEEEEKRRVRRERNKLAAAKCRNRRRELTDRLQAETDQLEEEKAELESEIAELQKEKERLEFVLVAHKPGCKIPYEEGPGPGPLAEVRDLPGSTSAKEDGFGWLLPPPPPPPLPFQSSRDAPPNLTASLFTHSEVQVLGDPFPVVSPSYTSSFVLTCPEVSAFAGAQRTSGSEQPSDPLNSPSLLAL
miR122 inh: blocks miR-122 activity in Huh7 sensor cells; Huh7 miR-122 Renilla luciferase sensor, 48 h; neutral wells = 0, positive control = 100; activation (reporter increase), % at 12.5 µM; hit rate 0.3% among 340,000; AID 602342;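 active = mean replicate activation score at least 90 and every replicate individually at or above 90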;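 also: higher luciferase means less miR-122 activity so hits act as miR-122 inhibitors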
dFosB act-2: delta FosB (mouse) homodimer activation | 2,400 tested, under 10 active | purified delta FosB, TAMRA-CDK5 oligo fluorescence polarization; normalised: neutral wells 0, positive control 100 | shares compounds with dFosB act-1 | activation, % at 24.9 µM | AID 588690;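 active = highest replicate activation at or above 34% and every replicate reaching that threshold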;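 also: higher polarization means more probe DNA bound by delta FosB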
* hit, by the source's call; . = no result given; [ ] = dose if it differs, or a comment.

SMILES	Rtt109 Vps75	Env fusion inh	Cneo AK release	GSIS activator	dFosB act-1	miR122 inh	dFosB act-2
CCOC(=O)c1ccc(NC(=O)c2nc[nH]c2C(=O)NC)cc1	2	-1	1	-5	-15	-3	.
Cc1ccc(S(=O)(=O)Nc2ccc3c(c2)C(=O)N([C@H](C)CO)C[C@H](C)[C@H](CN(C)Cc2ccc(C(F)(F)F)cc2)O3)cc1	.	-11[16.7 µM]	.	-14	.	-3[16.7 µM]	.
CCOC(=O)c1sc(NC(=O)c2ccco2)nc1-c1ccccc1	-7	-13	2	5	0	-2	.
COc1cc(OC)cc(C(=O)Nc2cccc(-c3ccc(N4CCOCC4)nn3)c2)c1	9	-37	-1	6	20*	-6	2
O=S(=O)(c1ccc(NCCOCCO)nc1)N1CCCCC1	-9	0	0	10	1	.	.
CC(=O)c1ccc(NC(=O)CSc2nnc(NC(=O)c3ccco3)s2)cc1	-5	.	2	.	28*	7	0
COc1ccc(-c2cc(-c3cccs3)c(C#N)c(SCC(=O)NCc3ccccc3OC)n2)cc1	-5	20	0	.	23*	-4	3
Cc1ccc(S(=O)(=O)Nc2ccc3c(c2)CCC3)cc1C	2	16	2	-3	-8	59	.
COc1ccc(-n2c(COc3ccccc3)nnc2SCc2ccc(C#N)cc2)cc1	6	18	1	.	-9	5	.
COc1ccc2c(c1)OC[C@H]1[C@H]2N2C(=O)c3cc(OC)c(OC)cc3NC(=O)[C@@]2(C)[C@H]1c1ccccc1	5	-31	-5	-14	15	-18	.
CCOC(=O)c1sc2nc(-c3ccco3)c3c(c2c1N)CC(C)(C)OC3	-6	-19	-2	.	-18	-1	.
COc1ccc(OCC(=O)Nc2nc3cc4c(cc3s2)OCCO4)cc1	2	-9	0	-2	47*	-6	0
Cc1nc2c(sc(=S)n2Cc2ccco2)c(=O)n1CC(=O)Nc1ccccc1F	-9	-8	3	5	83*	-3	-1
CC(=O)c1sc(NC(=O)c2oc3ccc(F)cc3c2C)nc1C	6	-49	-2	25	59*	-13	-8
CCCCOc1ccccc1NC(=O)Cn1c(-c2nonc2N)nc2ccccc21	-3	11	-3	.	74*	14	2
CS(=O)(=O)N(CC(=O)Nc1c(F)cccc1F)c1ccc(C23CC4CC(CC(C4)C2)C3)cc1	-6	.	-6	.	54*	1	-6
Cc1ccc(S(=O)(=O)N2CCOCC2)cc1NC(=O)COc1ncnc2ccccc12	26	17	.	-2	-4	-1	.
CCCCn1c(N)c(N(CCC(C)C)C(=O)c2cccc(N3C(=O)c4ccccc4C3=O)c2)c(=O)[nH]c1=O	-6	-27	0	1	22*	.	-1
COc1ccc(/C=C/C(=O)OCC(=O)Nc2c(C)cccc2C)cc1	13	16	.	1	25*	.	-14
S=C(N/N=C/c1ccccc1Cl)Nc1cccc(Cl)c1Cl	5	-16	.	.	36*	.	3
C[C@H](CO)N1C[C@H](C)[C@@H](CN(C)Cc2ccc(-c3ccccc3)cc2)Oc2ccc(NS(=O)(=O)c3cn(C)cn3)cc2CC1=O	.	.	.	19	.	.	.
C[C@H](CO)N1C[C@H](C)[C@H](CN(C)C(=O)Nc2ccc3c(c2)OCO3)Oc2ccc(NC(=O)Cn3cnnn3)cc2CC1=O	.	0[16.7 µM]	-6	3	.	5[16.7 µM]	.
CCCN1C[C@@H](C)[C@@H](OC)CN(C)C(=O)c2cc(NC(=O)C3CC3)ccc2OC[C@@H]1C	.	.	-2	0	.	.	.
COc1cc(OC)cc(-c2cc(N)n(S(=O)(=O)c3cccc4nsnc34)n2)c1	-25	6	.	3	-2	.	.
O=C(CCc1nc2ccccc2c(=O)[nH]1)NNC(=O)COc1ccccc1Cl	-3	-43	2	2	56*	-3	1
